In the library only some 2.9% were active in any assay of this set; here they are far more common.
NRP1-CendR mod: alters CendR peptide binding to human NRP-1; O14786; actives 0.85% (n = 360,000); inhibition, % at 25 µM; FAM-RPARPAR peptide binding to NRP-1, fluorescence polarization;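 active means inhibition or corrected inhibition above about 18%, plus a signal ratio from 0.5 to 1.5, limit read from the data, passing the limit was not always enough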
proKLK7 act: activates the human kallikrein-7 zymogen; activation, % at 7 µM; actives 0.9% (n = 370,000); purified proKLK7, EDANS-DABCYL substrate fluorescence; 100% is mature enzyme control, 0% vehicle; P49862; AID 652039;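 active means activation above the mean of all tested compounds plus 3 SD, computed per campaign excluding outliers beyond control limits, cut at about 13% in these data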
Target sequence (P49862 whole entry, looked up): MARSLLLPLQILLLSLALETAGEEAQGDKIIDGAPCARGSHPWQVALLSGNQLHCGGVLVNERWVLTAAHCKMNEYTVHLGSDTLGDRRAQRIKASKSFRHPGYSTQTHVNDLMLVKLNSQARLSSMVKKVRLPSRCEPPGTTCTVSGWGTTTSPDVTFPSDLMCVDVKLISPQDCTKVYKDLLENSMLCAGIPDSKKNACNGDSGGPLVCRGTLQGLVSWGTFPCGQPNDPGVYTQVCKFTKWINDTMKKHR
Tn7 DDE FP: DD(E)-Tn7 binding inhibition, primary FP screen; P02675; FP displacement of FITC-Tn7 peptide from fibrin DD(E); 0% = median of compound wells per plate; inhibition, % at 8.3 µM; actives 0.13% (n = 370,000); AID 720508;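 active means inhibition above the mean of compounds falling within the control limits plus 3 SD of them, cut at about 14% in these data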;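 further: 0% = plate median of compound wells and 100% = 10 µM Aha-Tn7 peptide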
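Assay system: human fibrin DD(E). Input: DD(E) 2 µM final. Medium: Tris buffer with calcium and detergent, pH 7.8. Compound dosing: single point at 8.3 µM. Timing: 10 min plus 3 h, room temperature. Technique: fluorescence polarization of the labelled Tn7 tracer. Read-out: percent inhibition. Replicates: singlicate testing.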
DDE Tn6 FP inh: disrupts Tn6 cyclic peptide binding to fibrin D-Dimer-E complex; actives 0.21% (n = 370,000); Fibrin DD(E) TRITC-Tn6 fluorescence polarization displacement; P02675; AID 720509; inhibition, % at 8.3 µM;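 active means inhibition above a per-campaign cutoff: mean of compounds within control limits plus 3 SD, cut at about 15% in these data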;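 further: 0% = median of all compound wells on the plate and 100% = blocking peptide control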
CRFBP-R2 agonist: agonists of human CRF-binding protein/CRF-R2 receptor complex; AID 588473; HEK293 CRF-R2/CRF-BP, calcium dye fluorescence (FLIPR); percent of saturating CRF peptide response; activation, % at 13.2 µM; actives 0.46% (n = 350,000);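 active means activation of at least 50%, plus an integration ratio under a set limit after plate pattern correction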;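 further: plate controls were neutral control wells without compound for no effect and CRF at EC100 for full effect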
CRFR2-BP antag: CRF-BP/CRF-R2 complex antagonism. actives 0.59% (n = 350,000). AID 588475. inhibition, % at 11.8 µM. HEK293 CRF-R2/CRF-BP, CRF-induced calcium fluorescence;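 active means inhibition of the ligand-induced calcium signal above about 50% at the single tested concentration, limit read from the data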
KLK7 act conf: proKLK7 activation, confirmation; actives 68% (n = 3,200); purified proKLK7, EDANS-DABCYL substrate fluorescence; scaled: vehicle 0, mature enzyme 100; activation, % at 7 µM; shares compounds with proKLK7 act;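 active means activation, as change over the incubation, above the mean of all tested compounds plus 3 SD, cut at about 13% in these data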
EDANS interfere: counter-screen for kallikrein-7 activators: EDANS-DABCYL optical interference. activation, % at 7 µM. EDANS-DABCYL substrate fluorescence interference, no enzyme, 4 h; solvent 0%, active enzyme control 100%. shares compounds with proKLK7 act. actives 80% (n = 3,200). AID 686952;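 active means activation above the all-compound mean plus 3 SD, ignoring values outside control-based bounds, cut at about 4.8% in these data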;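 further: value is the 4 h activation minus the activation read at time zero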
EDANS interf: counter-screen for kallikrein-7 activators: EDANS-DABCYL interference, dose response; AID 720493; EDANS-DABCYL peptide fluorescence interference, no enzyme; EC50, µM; shares compounds with proKLK7 act; actives 20% (n = 250);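 active means compounds that raise the fluorescence signal in this interference counterscreen, with EC50 at or below 10 µM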;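 further: intact quenched peptide substrate alone read at 355 nm excitation and 520 nm emission; signal is fluorescence gain from T0 to T4 after four hours at room temperature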
* marks the source's active call; other numbers are inactive results; . = not tested or not shown.

SMILES	NRP1-CendR mod	proKLK7 act	Tn7 DDE FP	DDE Tn6 FP inh	CRFBP-R2 agonist	CRFR2-BP antag	KLK7 act conf	EDANS interfere	others
COc1ccc(-c2cn3cccnc3n2)cc1Br	-9.4	31.8*	-4.0	3.3	-3.1	15.7	78.8*	75.3*
Cc1cc(=O)oc2c3c(cc(OCC(=O)NC(C)C)c12)OC(C)(C)CC3	-5.0	23.1*	-0.4	1.9	-7.2	26.6	47.1*	63.2*
O=C(c1cc2nc(-c3ccccc3)cc(C(F)(F)F)n2n1)N1CCOCC1	-9.9	.	.	.	-3.3	36.8	.	.
S=C(Nc1cc(Cl)cc(Cl)c1)NC(c1ccccc1)c1ccccc1	.	.	-7.7	3.6	.	.	.	.
CCN1C=C(C(=O)OC)C(c2cccc(C)c2)C(C(=O)OC)=C1	4.9	40.2*	-4.0	-4.6	-0.6	7.2	-53.7	-50.8
CCC1(C)Cc2ccccc2-c2nc(NCCO)[nH]c(=O)c21 (stereo not drawn)	4.3	22.5*	-0.9	-1.9	-2.3	0.7	-24.1	-31.0
COc1ccc(C)cc1NC(=O)c1ccoc1C	-14.5	0.0	5.6	4.3	-0.2	5.3	.	.
COc1ccc(/C=C/C(=O)Nc2ccc(-n3nncc3-c3ccc(OC)c(OC)c3)cc2)cc1OC	3.9	28.0*	0.6	11.9	-0.7	4.2	-8.9	-20.1
COC(=O)c1nc2nc(-c3cccs3)cc(C(F)(F)F)n2n1	9.3	204.8*	1.9	6.8	-3.2	11.0	63.4*	66.9*
CC1CCCN(C(=O)COC(=O)COc2ccc(C#N)cc2)C1 (stereo not drawn)	7.4	0.7	3.3	-1.2	-1.2	3.2	.	.
CN(C)C(=O)COc1ccc2cc(-c3ccccc3)c(=O)oc2c1	9.1	33.2*	-1.5	-1.1	0.0	14.7	66.2*	73.5*
COCCCNC1=C(Cl)C(=O)c2ccccc2C1=O	4.2	-0.1	0.9	-4.7	-0.4	4.9	.	.
O=S1(=O)c2ccc(N3CCSCC3)cc2Oc2ccccc2CN1Cc1cn(Cc2ccc(F)cc2)nn1	.	-1.2	3.4	1.9	.	.	.	.
Cc1ccc(C)c(-n2c3nc(=O)n(C)c(=O)c-3cc3ccccc32)c1	4.4	27.6*	-4.5	4.9	-1.6	6.5	14.5*	22.6*
COc1cc2c(cc1OC)CN(CCC(=O)c1ccc(Br)cc1)CC2	-6.4	13.7*	-0.2	2.8	-0.7	-8.4	6.6	7.8*
CN(C)c1cccc2c(S(=O)(=O)NC(=O)[C@H]3O[C@@H](n4cnc5c(N)ncnc54)[C@H](O)[C@@H]3O)cccc12	25.4*	24.9*	-3.5	-1.7	.	.	34.7*	22.6*	EDANS interf=8.85*
CN(C)[C@H]1CCN(c2ccc3c(c2)OCCCN(C2CC2)S3(=O)=O)C1	.	0.1	-3.6	0.4	.	.	.	.
COC(=O)N1C[C@H](OC(=O)c2ccc(-c3ccccc3)cc2)[C@H]2C[C@@H]1c1ccccc1O2	.	0.2	-1.0	-2.0	.	.	.	.
COCCN1C=C(C(=O)OC)C(c2ccc3c(c2)OCO3)C(C(=O)OC)=C1	-6.2	-1.5	-12.6	0.9	-0.9	22.8	.	.
CCN1CCN(c2cc(C)c3cc(NC(=S)N4CCN(c5ccccc5F)CC4)ccc3n2)CC1	1.8	14.1*	9.8	7.5	-2.7	-7.3	1.1	2.2
Cn1c(CCNC(=O)c2ccco2)nc2cc(NC(=O)c3ccccc3)ccc21	6.5	-0.2	2.8	0.3	0.3	-7.0	.	.
O=c1oc2c(CN3CCOCC3)c(O)ccc2c2c1CCCC2	3.0	51.9*	-0.8	8.7	3.2	-28.9	68.9*	64.3*
COc1ccc(-c2cc(C(F)(F)F)nc(SCC(=O)N(C)Cc3cn(C)nc3C)n2)cc1OC	4.6	32.5*	-1.9	1.7	-2.9	27.2	2.6	0.9

Assay outcomes as filed in PubChem.
